According to ChEMBL document CHEMBL3232750, “Synthesis, structure-activity relationships, and in vitro antibacterial and antifungal activity evaluations of novel pyrazole carboxylic and dicarboxylic acid derivatives” (2014):
In brackets after ≈: the same amount, converted by molar mass. Activity calls are given as the source filed them. The calls are words filed in the database; no cut-off is given here.

Tests used:
Candida parapsilosis [1] = assay: Antifungal activity against Candida parapsilosis at 100 U/disc at 25 degC after 48 hrs by agar well diffusion assay; type: functional, organism-based
Outline: (§1)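 Yeasts kept on Sabouraud Dextrose Agar slants at 4 °C and subcultured before use. Suspensions of 10^7 CFU/mL were swabbed onto Sabouraud Dextrose Agar and the plates dried 40 min at 35 °C. The nystatin positive-control disc carried 100 U. Plates were pre-incubated 2 h at 25 °C, then incubated 48 h at 25 °C. The growth-inhibition zone diameter was measured in mm, in duplicate.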

Nakaseomyces glabratus [2] = assay: Antifungal activity against Candida glabrata at 100 U/disc at 25 degC after 48 hrs by agar well diffusion assay; type: functional, organism-based; outline: as §1
Candida tropicalis [3] = assay: Antifungal activity against Candida tropicalis at 100 U/disc at 25 degC after 48 hrs by agar well diffusion assay; type: functional, organism-based; outline: as §1
Escherichia coli [4] = assay: Antibacterial activity against Escherichia coli at 30 ug/disc at 37 degC after 24 hrs by agar well diffusion assay; type: functional; conditions: read-out: DIZ
Outline: (§2)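 Positive-control antibiotic disc on Nutrient Agar swabbed with 10^8 CFU/mL bacteria. Plates pre-incubated 2 h at 25 °C, then 24 h at 37 °C. Inhibition zone diameter measured in mm. Duplicate.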

Staphylococcus aureus [5] = assay: Antibacterial activity against methicillin-resistant Staphylococcus aureus at 37 degC after 24 hrs by agar well diffusion assay; type: functional
Outline: (§3)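 Bacteria kept on Nutrient Agar slants at 4 °C and subcultured before use. Suspensions of 10^8 CFU/mL were swabbed onto Nutrient Agar and the plates dried 40 min at 35 °C. Compounds were dissolved in DMSO starting at 2.5 mg/ml, serially diluted two-fold, and loaded into 6 mm wells. Plates were pre-incubated 2 h at 25 °C, then 24 h at 37 °C. Inhibition zones were read and the MIC taken as the lowest inhibiting concentration. Duplicates were run.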

Staphylococcus aureus [6] = assay: Antibacterial activity against Staphylococcus aureus at 30 ug/disc at 37 degC after 24 hrs by agar well diffusion assay; type: functional; conditions: read-out: DIZ; outline: as §2
Candida albicans [7] = assay: Antifungal activity against Candida albicans ESOGU at 25 degC after 48 hrs by agar well diffusion assay; type: functional
Outline: (§4)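 Yeast suspensions of 10^7 CFU/mL were swabbed onto Sabouraud Dextrose Agar and dried about 40 min at 35 °C. Compounds were dissolved in DMSO (2.5 mg/ml initial) and diluted two-fold in DMSO, then loaded into 6 mm wells. Plates: 2 h pre-incubation at 25 °C, then 48 h at 25 °C. MIC read as the lowest concentration inhibiting growth around the well, in duplicate. The C. albicans clinical isolate came from a hospitalized patient at Eskisehir Osmangazi University hospital; the standard strain came from a culture collection.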

Candida albicans [8] = assay: Antifungal activity against Candida albicans at 25 degC after 48 hrs by agar well diffusion assay; type: functional; outline: as §4
Candida tropicalis [9] = assay: Antifungal activity against Candida tropicalis at 25 degC after 48 hrs by agar well diffusion assay; type: functional; outline: as §4
Escherichia coli [10] = assay: Antibacterial activity against Escherichia coli at 37 degC after 24 hrs by agar well diffusion assay; type: functional, organism-based
Outline: (§5)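 Compounds dissolved in DMSO at 2.5 mg/ml initial concentration, then serially diluted two-fold in DMSO. Nutrient Agar plates were swabbed with 10^8 CFU/mL bacteria and dried about 40 min at 35 °C. Solution was placed in 6 mm wells, then 2 h pre-incubation at 25 °C and 24 h at 37 °C. MIC is the lowest concentration giving a growth-inhibition zone around the well. Duplicate.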

Staphylococcus aureus [11] = assay: Antibacterial activity against Staphylococcus aureus at 37 degC after 24 hrs by agar well diffusion assay; type: functional; outline: as §5
Enterococcus = assay: Antibacterial activity against vancomycin-resistant Enterococcus species at 37 degC after 24 hrs by agar well diffusion assay; type: functional, organism-based; outline: as §3
Pseudomonas aeruginosa = assay: Antibacterial activity against Pseudomonas aeruginosa at 37 degC after 24 hrs by agar well diffusion assay; type: functional, organism-based; outline: as §5
Candida parapsilosis [12] = assay: Antifungal activity against Candida parapsilosis at 25 degC after 48 hrs by agar well diffusion assay; type: functional; outline: as §4
Nakaseomyces glabratus [13] = assay: Antifungal activity against Candida glabrata at 25 degC after 48 hrs by agar well diffusion assay; type: functional; outline: as §4

Compound | inhibition zone (IZ) (Candida parapsilosis [1]) [mm] | inhibition zone (IZ) (Nakaseomyces glabratus [2]) [mm] | inhibition zone (IZ) (Candida tropicalis [3]) [mm] | zone of inhibition at 30 µg/disc (Escherichia coli [4]) [mm] | Activity (Staphylococcus aureus [5]) | zone of inhibition at 30 µg/disc (Staphylococcus aureus [6]) [mm] | Activity (Candida albicans [7]) | MIC (Candida albicans [8]) [µg/mL] | Activity (Candida tropicalis [9]) | Activity (Escherichia coli [10]) | Activity (Staphylococcus aureus [11]) | Activity (Enterococcus) | Activity (Pseudomonas aeruginosa) | Activity (Candida parapsilosis [12]) | Activity (Nakaseomyces glabratus [13]) | Activity (Candida albicans [8]) | MIC (Candida albicans [7]) [µg/mL] | MIC (Candida tropicalis [9]) [µg/mL] | MIC (Candida parapsilosis [12]; Lodderomyces parapsilosis) [µg/mL]
NYSTATIN | 19 | 24 | 19 | – | – | – | – | – | – | – | – | – | – | – | – | – | – | – | –
CO/N=C(\C(=O)N[C@@H]1C(=O)N2C(C(=O)O)=C(COC(C)=O)CS[C@H]12)c1csc(N)n1 [CEFOTAXIME] | – | – | – | 45 | inactive | 35 | – | – | – | – | – | – | – | – | – | – | – | – | –
O=C(Nc1cccc(C(F)(F)F)c1)c1nn(-c2cccc([N+](=O)[O-])c2)c(-c2ccccc2)c1C(=O)Nc1cccc(C(F)(F)F)c1 | – | – | – | – | inactive | – | inactive | 50 (≈ 78.2 µM) | inactive | inactive | inactive | inactive | inactive | inactive | inactive | – | – | – | –
Cc1cccc(NC(=O)c2nn(-c3cccc([N+](=O)[O-])c3)c(-c3ccccc3)c2C(=O)Nc2cccc(C)c2)c1 | – | – | – | – | inactive | – | inactive | – | inactive | inactive | inactive | inactive | inactive | inactive | inactive | inactive | – | – | –
CCNC(=O)NC(=O)c1nn(-c2cccc([N+](=O)[O-])c2)c(-c2ccccc2)c1C(=O)NC(=O)NCC | – | – | – | – | inactive | – | – | 25 (≈ 50.7 µM) | inactive | inactive | inactive | inactive | inactive | inactive | inactive | – | 25 (≈ 50.7 µM) | – | –
O=C(Nc1ccc([N+](=O)[O-])cc1)c1nn(-c2cccc([N+](=O)[O-])c2)c(-c2ccccc2)c1C(=O)Nc1ccc([N+](=O)[O-])cc1 | – | – | – | – | inactive | – | – | 25 (≈ 42.1 µM) | – | inactive | inactive | inactive | inactive | – | inactive | – | 25 (≈ 42.1 µM) | 50 (≈ 84.2 µM) | 25 (≈ 42.1 µM)
